This is an account of results in ChEMBL document CHEMBL1122849, “Synthesis and properties of bis(2,2-dimethylaziridinyl)phosphinic amides: a series of new antineoplastic agents” (1985).

Several values for one entry are separate records, joined by “and”; a condition that tells them apart may be missing. Identical values can stand only once.

Test [1] relates to P388. Put plainly: Compound was evaluated for the antineoplastic activity against P388 leukemia at an optimal dose of 256 mg/kg administered intraperitoneally. Format: functional, Mus musculus. Conditions: route intraperitoneal.
Test [2] concerns B16. The test is described as follows: Compound was evaluated for the antineoplastic activity on B16 Melanoma cells at the optimal dose of 160 mg/kg through intraperitoneal route on days 1,5,9. Format: functional, Mus musculus.
Test [3] has as its system B16. Put plainly: Compound was evaluated for the antineoplastic activity on B16 Melanoma cells at the optimal dose of 120 mg/kg through intraperitoneal route on days 1,5,9. In kind it is functional, Mus musculus.
In test [4] the test system is B16. The test is described as follows: Compound was evaluated for the antineoplastic activity on B16 Melanoma cells at the optimal dose of 80 mg/kg through intraperitoneal route on days 1,5,9. Format: functional, Mus musculus.
The species named for test [5] is Mus musculus. Put plainly: Tumor free mice out of 6 surviving to day 30 or beyond was determined. In kind it is functional. In short, it runs like this:
(§1)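 Surviving mice were autopsied when the experiment ended. A mouse was scored cured if tumor-free with no visible disease at day 30 (P388, L1210) or day 60 (B16, C26, M109). Groups held 6, 10 or 8 mice.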

Test [6] has as its system B16. Put plainly: Compound was evaluated for the antineoplastic activity on B16 Melanoma cells at the optimal dose of 100 mg/kg through intraperitoneal route on days 1,5,9. Format: functional, Mus musculus.
Test [7] deals with M109. The test is described as follows: Antitumor activity against M109 implants through intraperitoneal route along with the optimal dose of 150 mg/kg through intraperitoneal route on 1,4 days. In kind it is functional, Mus musculus.
Test [8] deals with P388. Put plainly: Compound was evaluated for the antineoplastic activity against P388 leukemia at an optimal dose of 80 mg/kg administered intraperitoneally. In kind it is functional, Mus musculus. Conditions: route intraperitoneal.
The subject of test [9] is Colon 26. Put plainly: Antitumor activity against C26 implants through intraperitoneal route along with the optimal dose of 120 mg/kg through intraperitoneal injection on 5,8 days. In kind it is functional, Mus musculus.
In test [10] the test system is M109. The test is described as follows: Antitumor activity against M109 implants through subcutaneous route along with the optimal dose of 100 mg/kg through intraperitoneal route on 1,4 days. In kind it is functional, Mus musculus.
Test [11] relates to Colon 26. Put plainly: Antitumor activity against C26 implants through subcutaneous route along with the optimal dose of 120 mg/kg through intraperitoneal injection on 5,8 days. Format: functional, Mus musculus.
Test [12] concerns P388. The test is described as follows: Compound was evaluated for the antineoplastic activity against P388 leukemia at an optimal dose of 64 mg/kg administered intraperitoneally. In kind it is functional, Mus musculus. Conditions: route intraperitoneal.
For test [13], the system named is Colon 26. Put plainly: Antitumor activity against C26 implants through intraperitoneal route along with the optimal dose of 50 mg/kg through intraperitoneal injection on 1,4 days. Format: functional, Mus musculus.
Test [14] is filed under the species Mus musculus. The test is described as follows: Tumor free mice out of 10 surviving to day 60 was determined. Format: functional. Put shortly: as §1
The subject of test [15] is Colon 26. The test is described as follows: Antitumor activity against C26 implants through subcutaneous route along with the optimal dose of 60 mg/kg through intraperitoneal injection on 1,4 days. In kind it is functional, Mus musculus.
For test [16], the system named is L1210. The test is described as follows: Compound was evaluated for the antineoplastic activity on L1210 leukemia cell line at the optimal dose of 180 mg/kg administered intraperitoneally on day 1 following intraperitoneal implant of 10e 6 L1210 cells, in six mice.9. In kind it is functional, Mus musculus.
For test [17], the system named is B16. Put plainly: Compound was evaluated for the antineoplastic activity on B16 Melanoma cells at the optimal dose of 60 mg/kg through intraperitoneal route on days 1,5,9. In kind it is functional, Mus musculus.
Test [18] has as its system B16. Put plainly: Compound was evaluated for the antineoplastic activity on B16 Melanoma cells at the optimal dose of 10 mg/kg through intraperitoneal route on days 1,5,9. In kind it is functional, Mus musculus.
In test [19] the test system is Colon 26. Put plainly: Antitumor activity against C26 implants through intraperitoneal route along with the optimal dose of 80 mg/kg through intraperitoneal injection on 1,4 days. Format: functional, Mus musculus.
The subject of test [20] is P388. Put plainly: Compound was evaluated for the antineoplastic activity against P388 leukemia at an optimal dose of 128 mg/kg administered intraperitoneally. In kind it is functional, Mus musculus. Conditions: route intraperitoneal.
Test [21] relates to M109. Put plainly: Antitumor activity against M109 implants through subcutaneous route along with the optimal dose of 70 mg/kg through intraperitoneal route on 1,4 days. In kind it is functional, Mus musculus.
In test [22] the test system is B16. The test is described as follows: (§2) Compound was evaluated for the antineoplastic activity on B16 Melanoma cells at the optimal dose of 40 mg/kg through intraperitoneal route on days 1,5,9. In kind it is functional, Mus musculus.
Test [23] relates to Colon 26. Put plainly: Antitumor activity against C26 implants through subcutaneous route along with the optimal dose of 50 mg/kg through intraperitoneal injection on 1,4 days. In kind it is functional, Mus musculus.
Test [24] concerns L1210. The test is described as follows: Compound was evaluated for the antineoplastic activity on L1210 leukemia cell line at the optimal dose of 60 mg/kg administered intraperitoneally on day 1 following intraperitoneal implant of 10e 6 L1210 cells, in six mice. Format: functional, Mus musculus.
For test [25], the system named is B16. The test is described as §2. Format: functional, Mus musculus. The source holds these as a separate data set.
Test [26] relates to M109. The test is described as follows: Antitumor activity against M109 implants through subcutaneous route along with the optimal dose of 70 mg/kg through intravenously route on 1,4 days. Conditions: route intravenous. In kind it is functional, Mus musculus.
Test [27] concerns B16. Put plainly: Compound was evaluated for the antineoplastic activity on B16 Melanoma cells at the optimal dose of 50 mg/kg through intraperitoneal route on days 1,5,9. In kind it is functional, Mus musculus.
Test [28] concerns Colon 26. The test is described as follows: Antitumor activity against C26 implants through intraperitoneal route along with the optimal dose of 120 mg/kg through intraperitoneal injection on 1,4 days. In kind it is functional, Mus musculus.
The species named for test [29] is Mus musculus. Put plainly: Tumor free mice out of 8 surviving to day 60 or beyond was determined. In kind it is functional. In short, it runs like this: as §1
Test [30] deals with Colon 26. The test is described as follows: Antitumor activity against C26 implants through subcutaneous route along with the optimal dose of 25 mg/kg through intraperitoneal injection on 1,4 days. Format: functional, Mus musculus.
Test [31] has as its system L1210. The test is described as follows: Compound was evaluated for the antineoplastic activity on L1210 leukemia cell line at the optimal dose of 180 mg/kg administered intraperitoneally on day 1 following intraperitoneal implant of 10e 6 L1210 cells, in six mice. Format: functional, Mus musculus.
Test [32] deals with Colon 26. Put plainly: Antitumor activity against C26 implants through intraperitoneal route along with the optimal dose of 60 mg/kg through intraperitoneal injection on 1,4 days. Format: functional, Mus musculus.
Test [33] relates to B16. The test is described as follows: Compound was evaluated for the antineoplastic activity on B16 Melanoma cells at the optimal dose of 24 mg/kg through intraperitoneal route on days 1,5,9. Format: functional, Mus musculus.
Test [34] deals with B16. The test is described as follows: Compound was evaluated for the antineoplastic activity on B16 Melanoma cells at the optimal dose of 18 mg/kg through intraperitoneal route on days 1,5, 9. Format: functional, Mus musculus.
For test [35], the system named is B16. Put plainly: Compound was evaluated for the antineoplastic activity on B16 Melanoma cells at the optimal dose of 36 mg/kg through intraperitoneal route on days 1,5, 9. In kind it is functional, Mus musculus.
Test [36] concerns P388. The test is described as follows: Compound was evaluated for the antineoplastic activity against P388 leukemia at an optimal dose of 100 mg/kg administered intraperitoneally. Format: functional, Mus musculus. Conditions: route intraperitoneal.

As to `CC1(C)CN1P(=O)(N1CCCCC1)N1CC1(C)C` (stereo not drawn), the values for the T/C in the test with P388 [1] and in the test on B16 [2] were 218% and 132%, respectively.

Consider `CCCNP(=O)(N1CC1(C)C)N1CC1(C)C` (stereo not drawn), for which the T/C was found to be 363% with P388 [1], 144% in the test with B16 [3] and 162% with B16 [4]. This compound displayed a Survivors in the test filed under Mus musculus [5] of 2.

Consider `CCOP(=O)(N1CC1(C)C)N1CC1(C)C` (stereo not drawn), for which the T/C with B16 [6] was 188% and 119%; with M109 [7], 146%; in the test with P388 [8], 272%; with Colon 26 [9] it was 144%; in the test on M109 [10] it was 104%; in the test with Colon 26 [11], 130%. This compound yielded a Survivors in the test filed under Mus musculus [5] of 2.

With `CCNP(=O)(N1CC1(C)C)N1CC1(C)C` (stereo not drawn), the figures for the T/C with P388 [1] and in the test with B16 [3] were 288% and 148%, respectively.

With `CCCCNP(=O)(N1CC1(C)C)N1CC1(C)C` (stereo not drawn), the T/C stood at 238% in the test with P388 [1] and 157% in the test with B16 [3].

As for `CN(C)CCCNP(=O)(N1CC1(C)C)N1CC1(C)C` (stereo not drawn), the T/C with P388 [12] is 231%; in the test with Colon 26 [13] it was 170%; with B16 [4] (80 mg/kg) it was 210% and 172%. In addition, the Survivors in the test listed under Mus musculus [14] worked out at 2.

Regarding `CC1(C)CN1P(=O)(N1CCOCC1)N1CC1(C)C` (stereo not drawn), the T/C was 247% in the test with P388 [1] and 160% with B16 [2].

Take `CC1(C)CN1P(=O)(NC1CCCCC1)N1CC1(C)C` (stereo not drawn): the T/C with P388 [1] was found to be 106%.

Regarding `CN(C)P(=O)(N1CC1(C)C)N1CC1(C)C` (stereo not drawn), the T/C stood at 125% in the test with Colon 26 [15]; 207% in the test with L1210 [16]; 118% in the test with B16 [17]; 153% with B16 [3]; 108% in the test on B16 [18]; 127% in the test with Colon 26 [19]. Further, in the test with P388 [20], the T/C came out at 272%.

For the compound `CN1CCN(P(=O)(N2CC2(C)C)N2CC2(C)C)CC1` (stereo not drawn), the T/C with B16 [4] is 170%; in the test with P388 [20] it was 224%.

`COCCCNP(=O)(N1CC1(C)C)N1CC1(C)C` (stereo not drawn): the T/C with P388 [1] is 225%; in the test with B16 [4], 160%. For the same compound, the Survivors in the test filed under Mus musculus [5] came to 1.

On to `CC1(C)CN1P(N)(=O)N1CC1(C)C` (stereo not drawn), for which the T/C is 310% and 181% with B16 [6]; 206% in the test with P388 [1]; 157% in the test on M109 [7]; 191% and 180% in the test on B16 [3] (120 mg/kg); 99% with M109 [21]; 214% with B16 [22]. In addition, the T/C is 127% in the test with Colon 26 [23]; 164% with L1210 [24]; 110% in the test on B16 [25]; 210% with B16 [4]; 104% in the test on M109 [26]; 123% in the test with B16 [27]. For the same compound, the T/C in the test on Colon 26 [19] turned out to be 221%; in the test on Colon 26 [28], 190%. Besides, the Survivors in the test filed under Mus musculus [14] was 3 and 2; in the test filed under Mus musculus [29], 3 and 2.

As to `CNP(=O)(N1CC1(C)C)N1CC1(C)C` (stereo not drawn), the T/C in the test with B16 [17] turned out to be 120%; with B16 [3] it was 153%; in the test with Colon 26 [30], 151%; in the test on B16 [18], 126%; in the test with L1210 [31], 207%; with P388 [20], 239%. The compound also showed a T/C with Colon 26 [32] of 166%. The compound also gave a Survivors in the test listed under Mus musculus [5] of 1.

For the compound `O=C(O)CCCc1ccc(N(CCCl)CCCl)cc1` [CHLORAMBUCIL], the T/C in the test with B16 [33] is 121%; in the test on B16 [34] it was 132%; with B16 [35], 125%.

As to `O=P1(N(CCCl)CCCl)NCCCO1` (stereo not drawn) [CYCLOPHOSPHAMIDE ANHYDROUS], the T/C with B16 [6] was 143% and 205%; with B16 [3], 180%. The compound also displayed a Survivors in the test filed under Mus musculus [29] of 1.

For `CCOC(=O)NP(=O)(N1CC1(C)C)N1CC1(C)C` (stereo not drawn) [METUREDEPA], in the test with P388 [36], the T/C amounted to 244%.

With `CC1(C)CN1P(=O)(Nc1ccccc1)N1CC1(C)C` (stereo not drawn) [PHOSPHINIC ANILIDE DERIVATE], the T/C with P388 [1] is on record as 169%.

A word on the T/C: it is the ratio of treated to control.
